# Assay: Toxicity liver stage against HepG2, at 10uM
# Type: cell-based
# Parameters: test concentration 10 uM, cell line HepG2-A16-CD81EGFP
# Details: human, HepG2-A16-CD81EGFP cells; read-out: INHIBITION
# In short: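 Uninfected HepG2-A16-CD81EGFP cells, 3 × 10^3 per well, 1536-well, plated on prespotted compound at 10 μM final, parasite-free screening media added to match infected plates; puromycin 10 μM positive, DMSO 0.5% negative; run in parallel with 48 h PbLuc assay at 37 °C, 5% CO2; viability by CellTiter-Glo luminescence, normalized to controls.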
row,SMILES,cytotoxicity at 10 µM [%]
1,CN1C[C@H]2CN(Cc3cccc(OC(F)(F)F)c3)CCN2C1=O,4.85
2,CN(C)C[C@H]1O[C@H](Cc2cc(-c3ccccn3)on2)CC[C@@H]1O,-3.15
3,CC1=C(c2ccc(C)cc2)S(=O)(=O)N=C1N1CCc2ccccc21,-7.12
4,COc1ccc(-c2cc(C(=O)NCCC(C)C)n(C)n2)cc1,0
5,COCCn1ccc2c(NC(=O)c3n[nH]c4c3CCCC4)cccc21,10.3
6,NC(=O)Cn1c(CO)cnc1SCC(=O)NCc1ccccc1,0.252
7,COC1COC2(CCN(Cc3ccco3)CC2)C1 (configuration not stated),8.62
8,CCOc1cccc2c1OCC(=O)N(c1ccc3c(c1)OCO3)C2,17.1
9,CC(C)(C)c1csc(CCNC(=O)C(c2ccccc2)n2cnnn2)n1 (configuration not stated),6.53
10,CCOc1ccc(-n2nnc(C(=O)O)c2-c2ccncc2)cc1,-4.14
11,c1cnc(NCc2noc3c2CN(C2CCOCC2)CC3)nc1,-6.23
12,C/N=C1/c2cc3cc(OC)ccc3n2CCN1C,3.34
13,Cc1cc2c(cc1Cl)C=CC1(CCN(CC(=O)N3CCOCC3)CC1)O2,-1.7
14,COc1cccc([C@@]2(O)CC[C@@H]3CN(C(=O)c4c[nH]nc4C)C[C@@H]32)c1,2.67
15,COCCC(=O)N1CCC2(CC1)CN(C(C)=O)Cc1ccccc1O2,0.245
16,COCC(=O)N1CCC2(CC1)CN(S(C)(=O)=O)Cc1ccccc1O2,7.3
17,Cc1ncc(CNC(=O)CCOc2ccccc2)c(C2CCCN2C)n1 (configuration not stated),-1.03
18,O=S(=O)(Nc1ccc(N2CCOCC2)cn1)c1cccc(F)c1,-9.68
19,COc1c(F)cc(NCC(=O)NC(C)(C#N)C2CC2)cc1F (configuration not stated),-3.82
20,CNC(=O)Cc1ccc(NC(=O)NCC(C)c2ncc(C)s2)cc1 (configuration not stated),-14.4
21,O=C(c1ccc(Cl)cn1)N1CCC(COCc2ccccc2)C1 (configuration not stated),5.88
22,Cc1cc(NC(=O)CNc2ccc(Br)cc2F)on1,-28.1
23,O=C(CC1OCCc2ccsc21)NCC1CC1 (configuration not stated),7.18

row,SMILES,cytotoxicity at 10 µM [%]
1,CN(CCc1ccncc1)C1CCCN(Cc2noc(C3CC3)n2)C1 (configuration not stated),8.66
2,CN(Cc1ccc2c(c1)OCO2)Cc1nc(-c2ccco2)no1,-1.64
3,Cn1ncnc1CCNC(=O)c1cc(Cl)c(Cl)n1C,-5.12
4,COc1ccc(S(=O)(=O)N2CCC(OCc3ccccn3)C2)cc1Br (configuration not stated),2.24
5,CC(C)Oc1ccc(CNC(=O)c2cc(C(N)=O)cs2)cc1F,12.6
6,CCOc1ccccc1C(CC(=O)N(C)C)NC(C)=O (configuration not stated),-4.67
7,CNS(=O)(=O)c1ccc(CNC(=O)c2ccccn2)cc1,10.2
8,Cc1cccc(C2(C(=O)NCC(C)CN3CCCC3=O)CC2)c1 (configuration not stated),-0.89
9,CC(C)COC(C)C(=O)N1CCCC1 (configuration not stated),2.77
10,CNC(=O)CN1CCCC1c1ccccc1Br (configuration not stated),-2.22
11,OC(COCc1ccco1)CSc1nnc2ccccn12 (configuration not stated),3.55
12,Cc1cc(NC(C)C(=O)NCC(F)(F)F)nc(-c2ccncc2)n1 (configuration not stated),4.96
13,CNC(=O)COc1ccccc1CNCc1c(C)noc1C,2.32
14,CNC(=O)C1CCCN(C(=O)C2CCC2)C1 (configuration not stated),-4.47
15,Cc1csc(CNc2cnn(CC(F)(F)F)c2)n1,5.19
16,O=C1CCN(C(=O)c2ncoc2-c2ccco2)c2ncccc2N1,-3.58
17,CSCCC(C)NC(=O)N1CCSC(C)(C)C1 (configuration not stated),5.89
18,O=C(c1ccncc1)N1CCCC1c1cccc(Br)c1 (configuration not stated),16.9
19,CN(C)C(=O)N1CCN(C(=O)c2ccn3cncc3c2)CC1,-9.96
20,Cc1cnc(NC2CCN(CC(=O)Nc3ccccc3)CC2)nc1C,-5.47
21,FC(F)(F)c1cc(NCCCn2cccn2)nc(-c2cccnc2)n1,8.06
22,Cn1ccnc(Sc2cccc(C#N)c2)c1=O,4.64
23,CC(NCc1ccc(Cl)o1)c1nnc2n1CCCC2 (configuration not stated),-15.9

row,SMILES,cytotoxicity at 10 µM [%]
1,CNC(=O)NC(=O)CN1CCC(c2c[nH]c3ccc(OC)cc23)CC1,21.4
2,Cc1ccccc1C(=O)NCc1ccc(N2CCNC(=O)C2)cc1,-9.67
3,CN(CC(N)=O)S(=O)(=O)c1ccc(F)cc1Cl,-11.9
4,COCC(=O)N(C)Cc1cccc(Cl)c1,-10.8
5,COc1ccc(CNC(=O)NC2CCC(O)CC2)c(C(F)(F)F)c1 (configuration not stated),-12
6,c1ccc(CN2CCc3ncnc(-c4cncnc4)c3CC2)nc1,-68.3
7,CCC(=O)N1CCN(C(=O)c2cn3ccsc3n2)[C@H]2CS(=O)(=O)C[C@H]21,4.95
8,CN(Cc1cc(C2CC2)[nH]n1)C(=O)c1cnn2ccn(C)c12,-3.67
9,CCC(CO)N(Cc1ccc(C(=O)O)cc1)Cc1ccsc1 (configuration not stated),2.17
10,Cc1nc2c(c(=O)[nH]1)CCN(C(=O)c1[nH]nc3c1CC(C)CC3)C2 (configuration not stated),13.4
11,CCc1cnc(C)nc1NC1CC(=O)N(CC)C1 (configuration not stated),1.07
12,CSCCC(O)C(=O)N1CCC(OCc2cccnc2)CC1 (configuration not stated),3.96
13,COc1ccc2c(c1)OCC(Cc1ccc(N(C)C)nc1)C2 (configuration not stated),2.77
14,Cc1cc(N2CCN(C(=O)Cc3c(C)nc(C)[nH]c3=O)CC2)cc(C)n1,9.66
15,O=C(Cc1ccc(CO)cc1)N1CCN(c2ccccc2Cl)C(=O)C1,6.39
16,CCc1ccc2ncn(Cc3ncc[nH]3)c(=O)c2c1,11.1
17,Cc1ccc2c(c1)SCC(=O)N2Cc1noc(C2CCCO2)n1 (configuration not stated),-0.0938
18,CC(C)=CCC1(C(=O)O)CCCN(c2ccnc(N)n2)C1 (configuration not stated),-13.7
19,CN(C)c1ccccc1C(=O)N1C[C@@H](CN2CCC(O)CC2)[C@@H](CO)C1,3.11
20,CCC1CN(C(=O)c2ccccc2N(C)C)CCN1C(C)C (configuration not stated),-0.238
21,CCc1[nH]c2c(CNC(=O)C3CCN(C)C3)cc(C)cc2c1C (configuration not stated),-7.71
22,CC(NCc1cc(O)c2cccc(F)c2n1)c1ccc(S(C)(=O)=O)cc1 (configuration not stated),4.03
23,c1cn(CC2CCOCC2)c(-c2cc(CN3CCCC3)cs2)n1,-2.96

row,SMILES,cytotoxicity at 10 µM [%]
1,O=C1CCOCCN1Cc1ccc(C(F)(F)F)c(F)c1,-7.63
2,COCCc1noc(CN(C)C(=O)C2COc3ccccc3C2)n1 (configuration not stated),8.63
3,CN(C)CCN1CC(C(=O)N2CCC(c3cc(=O)[nH]cn3)CC2)CC1=O (configuration not stated),-2.34
4,CS(=O)(=O)N[C@H]1CN(CCOCc2ccccc2)C[C@@H]1C1CC1,-1.1
5,Clc1cc(NCc2nccs2)nc2[nH]ccc12,6.58
6,CCCc1ccc(OC23CCCN(CC2)C3)c(OC)c1 (configuration not stated),-17.3
7,C[C@@H]1CN(Cc2c[nH]c(CC3CCCC3)n2)CC[C@]1(C)O,3.69
8,CCn1c(CN2CCCC2)nnc1C1CCN(Cc2cccnc2)CC1,3.33
9,Cc1cc(-c2nn(C)c(Cl)c2CN2CCOCC2CC(N)=O)no1 (configuration not stated),3.3
10,Cc1ccccc1-c1cccc(CN2C[C@H]3C(=O)NC[C@@]3(C(=O)O)C2)c1,-0.147
11,CCN(Cc1ccncc1)C(=O)CCn1c(C)cc2ccccc21,-3.38
12,O=S1(=O)COCCN1Cc1cccc(Cl)c1,-11.4
13,Cn1cccc1C(=O)N1CCCN(CCCc2ccccc2)CC1,-16.4
14,CCC1CN(C(=O)c2ccc(=O)[nH]c2)CCC(=O)N1Cc1ccccc1 (configuration not stated),-17.6
15,Cc1nn(C)cc1-c1cc(C(F)(F)F)c2c(C)nn(CC(=O)O)c2n1,-4.79
16,Cc1nc(CNC(=O)N(C)Cc2cnn(C)c2)cs1,-14.3
17,CN(Cc1ccccc1)CC(O)Cn1cnc2ccc(Br)cc2c1=O (configuration not stated),-9.04
18,Cc1nnc2n1CCN(C(C(=O)NC(C)C)c1ccccc1)C2 (configuration not stated),-5.92
19,O=C(Nc1nccs1)NC1CCN(Cc2ccccc2)CC1,-7.07
20,Cc1nc(C(=O)N2CCCN(Cc3cnn(C)c3)CC2)ccc1C#N,-0.514
21,Cc1cccc(CNC(C)c2ccc(OCC(=O)NC3CC3)cc2)c1 (configuration not stated),-10
22,c1ccc(-n2ccc(CN3CCCC(Cn4cncn4)C3)n2)cc1 (configuration not stated),-16
23,Cc1ccc(-c2nc(CN3CCN(CC(=O)N(C)C)CC3)cs2)o1,-22

row,SMILES,cytotoxicity at 10 µM [%]
1,CC(C)OCc1ccc(CNC(=O)CC(F)(F)F)cc1,-2.26
2,CCCc1nc(CN2CCOC(Cn3cncn3)C2)no1 (configuration not stated),-7.03
3,Cc1ccccc1Cc1cnc(NC(=O)C2CNC(=O)N2)s1 (configuration not stated),-3.37
4,O=C(COc1ccc2c(c1)CCC2)N1CCOCC1c1ncon1 (configuration not stated),-10.2
5,O=C(NCCNc1ccccn1)N1CCSCC1,-9.58
6,CS(=O)(=O)NCC1CCCN(C(=O)c2ccc(Cl)o2)C1 (configuration not stated),-10.2
7,O=C(COCC1CC1)N1CCCC(n2ccnc2)C1 (configuration not stated),0.0481
8,CNS(=O)(=O)c1cccc(CNC(=O)c2c(C)nn(C)c2C)c1,9.26
9,COc1ccccc1OCCC(=O)N1CCCC1Cn1cc(C)cn1 (configuration not stated),6.02
10,c1cnnc(N2CCCC(NCc3ccc(-n4ccnc4)cc3)C2)c1 (configuration not stated),0.866
11,CCOc1ccc(CC(=O)N2CCN(c3nccn3C)CC2)cc1,6.85
12,CCCC(=O)N(C)Cc1nc(N2CCCC2)ncc1-c1ccncc1,9.76
13,Cc1ccc(CN2C(=O)CCC23CCC(NCC2CCOC2)CC3)cc1 (configuration not stated),-4.75
14,CN(CCO)CC1COCCN1C(=O)C1(c2cccs2)CCCC1 (configuration not stated),-9.06
15,COCc1cncc2c1CCN(C(=O)c1cccc(C#N)c1)C2,-98.2
16,CC(C)C(=O)N1CC[C@H]2N(C)CC[C@@]2(C(=O)N2CCOCC2)CC1,-0.449
17,CC(C)NC(=O)[C@@H]1C[C@H]2NCC[C@H]2O1,-96.9
18,c1ccc(CN2C[C@@H]3CCCO[C@@H]3[C@H](Nc3ccccn3)C2)nc1,-7.39
19,Cc1nc(CN2C(=O)COC3(CCN(Cc4nccs4)CC3)C2C)cs1 (configuration not stated),-10.4
20,CCOC(=O)[C@]12CCCN(Cc3nccs3)C[C@H]1CN(CCN(C)C)C2,-9.82

# Source: ChEMBL document CHEMBL4513216, “Probing the Open Global Health Chemical Diversity Library for Multistage-Active Starting Points for Next-Generation Antimalarials” (ACS Infect Dis, 2020)
